In brackets after ≈: the same amount, converted by molar mass. Activity calls are given as the source filed them. The calls are words filed in the database; no cut-off is given here.
Experiments:
[1] = test system: Staphylococcus aureus; assay: Antibacterial activity against Staphylococcus aureus ATCC 25923 measured after 18 to 24 hrs by microtiter dilution method; type: functional; details: time 18-24 hrs
Method in brief: (§1)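 Compounds were taken up in 25% DMSO at 64 μg/mL and serially diluted two-fold in water (11 dilutions). Log-phase bacteria grown in MHB were diluted to 10^5-10^6 CFU/mL and mixed 1:1 with the dilutions. Plates were incubated at 37 °C for 18-24 h. MIC was the lowest concentration giving no growth by OD492, averaged over three independent experiments.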

[2] = test system: Staphylococcus epidermidis; assay: Antibacterial activity against Staphylococcus epidermidis ATCC 51625 measured after 18 to 24 hrs by microtiter dilution method; type: functional; details: time 18-24 hrs; method in brief: as §1
[3] = test system: Staphylococcus aureus; assay: Antibacterial activity against Staphylococcus aureus BNCC 337371 measured after 18 to 24 hrs by microtiter dilution method; type: functional; details: time 18-24 hrs; method in brief: as §1
[4] = test system: Streptococcus dysgalactiae; assay: Antibacterial activity against Streptococcus dysgalactiae measured after 18 to 24 hrs by microtiter dilution method; type: functional; details: time 18-24 hrs; method in brief: as §1
[5] = test system: Streptococcus agalactiae; assay: Antibacterial activity against Streptococcus agalactiae measured after 18 to 24 hrs by microtiter dilution method; type: functional; details: time 18-24 hrs; method in brief: as §1
[6] = test system: Enterococcus faecalis; assay: Antibacterial activity against Enterococcus faecalis measured after 18 to 24 hrs by microtiter dilution method; type: functional; details: time 18-24 hrs; method in brief: as §1
[7] = test system: Pasteurella multocida; assay: Antibacterial activity against Pasteurella multocida CVCC 1659 measured after 18 to 24 hrs by microtiter dilution method; type: functional; details: time 18-24 hrs; method in brief: as §1
[8] = test system: Escherichia coli; assay: Antibacterial activity against Escherichia coli CICC 10389 measured after 18 to 24 hrs by microtiter dilution method; type: functional; details: time 18-24 hrs; method in brief: as §1
[9] = test system: Staphylococcus aureus; assay: Bacteriostatic activity against Staphylococcus aureus BNCC 337371 assessed as reduction in bacterial load incubated for 2 to 24 hrs prior to 10 fold dilution followed by replating on MH agar plate and measured after 24 hrs by time-kill assay; type: functional, organism-based; details: time 2-24 hrs
Method in brief: (§2)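 MRSA-337371 was grown in Mueller-Hinton broth at 37 °C for 6 h with shaking, then diluted to about 6×10^5 CFU/mL. It was exposed to 0.5, 1, 2 and 4× MIC. Samples taken at 0, 2, 4, 6, 8, 12 and 24 h were serially diluted 10-fold in 0.9% saline and plated on MH agar at 37 °C for 24 h. Colonies were counted as log10 CFU/mL, in triplicate.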

[10] = test system: Staphylococcus aureus; assay: Bacteriostatic activity against Staphylococcus aureus BNCC 337371 assessed as reduction in bacterial load at 2 to 4 times MIC incubated for 8 hrs prior to 10 fold dilution followed by replating on MH agar plate and measured after 24 hrs by time-kill assay relative to control; type: functional; details: time 32 hrs; method in brief: as §2
[11] = test system: Staphylococcus aureus; assay: Antibacterial activity against Staphylococcus aureus BNCC 337371 infected in ip dosed Kunming mouse assessed as increase in mouse survival measured after 7 days; type: functional; details: for ED50: BNCC 337371, ip, 168 h, time 7 day; for Activity: time 7.0 day
Method in brief: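 Neutropenic 6-8 week Kunming mice (cyclophosphamide 150 mg/kg ip for four days, then 100 mg/kg one day before inoculation) were infected ip with 0.5 mL MRSA-337371 at 10^8 CFU/mL. About 1 h later they were dosed ip at 5, 8, 15, 25 or 40 mg/kg in DMSO:Tween-80:water 0.5:0.5:9 (10 per group). Mice were observed twice daily, survival was read at day 7, and ED50 was calculated by the Bliss method.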

[12] = test system: Staphylococcus aureus; assay: Antibacterial activity against Staphylococcus aureus BNCC 337371 infected in Kunming mouse assessed as reduction in bacterial load in lung at 20 to 40 mg/kg, ip measured after 2 days by colony counting method; type: functional, organism-based; details: dose 20-40 mg/kg, time 2.0 day
Method in brief: (§3)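 Kunming mice (SPF, 6-8 weeks) were made neutropenic with ip cyclophosphamide, 150 mg/kg for four days and 100 mg/kg one day before infection. They were infected ip with 0.5 mL of MRSA-337371 at 10^8 CFU/mL. About 1 h later, compound was given ip in 0.5 mL vehicle (DMSO:Tween-80:water 0.5:0.5:9). After 2 d of treatment, lung, kidney and liver were weighed, homogenized in saline, diluted 10-fold, plated on MH agar at 37 °C for 24 h in triplicate, and expressed as CFU/g.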

[13] = test system: Staphylococcus aureus; assay: Antibacterial activity against Staphylococcus aureus BNCC 337371 infected in Kunming mouse assessed as reduction in bacterial load in kidney at 20 to 40 mg/kg, ip measured after 2 days by colony counting method; type: functional, organism-based; details: dose 20-40 mg/kg, time 2.0 day; method in brief: as §3
[14] = test system: Staphylococcus aureus; assay: Antibacterial activity against Staphylococcus aureus BNCC 337371 infected in Kunming mouse assessed as reduction in bacterial load in liver at 20 to 40 mg/kg, ip measured after 2 days by colony counting method; type: functional, organism-based; details: dose 20-40 mg/kg, time 2.0 day; method in brief: as §3
[15] = test system: Staphylococcus aureus; assay: Antibacterial activity against Staphylococcus aureus BNCC 337371 infected in Kunming mouse assessed as reduction in lung tissue damage at 20 to 40 mg/kg, ip measured after 2 days by H and E staining based light microscopic analysis; type: functional, organism-based; details: dose 20-40 mg/kg, time 2.0 day
Method in brief: (§4)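 In neutropenic Kunming mice infected ip with MRSA-337371 and treated ip, lungs were taken after 2 d of treatment. They were fixed in 10% buffered formalin, embedded in paraffin, cut into 4 μm sections, stained with H&E and examined by light microscopy against normal and untreated infected groups.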

[16] = test system: Staphylococcus aureus; assay: Antibacterial activity against Staphylococcus aureus BNCC 337371 infected in Kunming mouse assessed as reduction in inflammatory cell infiltration in pulmonary interstitium at 40 mg/kg, ip measured after 2 days by H and E staining based light microscopic analysis; type: functional, organism-based; details: time 2.0 day; method in brief: as §4
[17] = test system: Staphylococcus aureus; assay: Antibacterial activity against Staphylococcus aureus BNCC 337371 infected in Kunming mouse assessed as thickening of alveolar septum and wall at 20 mg/kg, ip measured after 2 days by H and E staining based light microscopic analysis; type: functional, organism-based; details: time 2.0 day; method in brief: as §4
[18] = test system: Staphylococcus aureus; assay: Antibacterial activity against Staphylococcus aureus BNCC 337371 infected in Kunming mouse assessed as bacterial load in lung at 20 to 40 mg/kg, ip measured after 2 days by colony counting method (reference value: 4.8 log10CFU/ml); type: functional; details: dose 20-40 mg/kg; time 2 day; method in brief: as §3
[19] = test system: Staphylococcus aureus; assay: Antibacterial activity against Staphylococcus aureus BNCC 337371 infected in Kunming mouse assessed as reduction in infiltration of neutrophils cells at 20 to 40 mg/kg, ip measured after 2 days by H and E staining based light microscopic analysis; type: functional, organism-based; details: dose 20-40 mg/kg, time 2.0 day; method in brief: as §4
[20] = test system: Staphylococcus aureus; assay: Antibacterial activity against Staphylococcus aureus BNCC 337371 infected in Kunming mouse assessed as reduction in local congestion in lung at 20 to 40 mg/kg, ip measured after 2 days by H and E staining based light microscopic analysis; type: functional, organism-based; details: dose 20-40 mg/kg, time 2.0 day; method in brief: as §4

Structure (SMILES)	MIC [1]	MIC [2]	MIC [3]	MIC [4]	MIC [5]	MIC [6]	MIC [7]	MIC [8]	Activity [9]	fold change (FC) [10]	ED50 [11]	Activity [11]	Activity [14]	also measured
C=C[C@]1(C)C[C@@H](OC(=O)CSc2nc(C)cc(N3CCOCC3)n2)[C@@]2(C)[C@H](C)CC[C@]3(CCC(=O)[C@H]32)[C@@H](C)[C@@H]1O	0.11 µM (≈ 0.0629 µg/mL)	0.11 µM (≈ 0.0629 µg/mL)	0.11 µM (≈ 0.0629 µg/mL)	0.05 µM (≈ 0.0286 µg/mL)	0.05 µM (≈ 0.0286 µg/mL)	14 µM (≈ 8 µg/mL)	14 µM (≈ 8 µg/mL)	> 56 µM	Dose-dependent effect	>=2				
C=C[C@]1(C)C[C@@H](OC(=O)CSc2nc(C)cc(N3CCCC3)n2)[C@@]2(C)[C@H](C)CC[C@]3(CCC(=O)[C@H]32)[C@@H](C)[C@@H]1O	0.06 µM (≈ 0.0333 µg/mL)	0.11 µM (≈ 0.0611 µg/mL)	0.06 µM (≈ 0.0333 µg/mL)	0.06 µM (≈ 0.0333 µg/mL)	0.06 µM (≈ 0.0333 µg/mL)	14.4 µM (≈ 8.01 µg/mL)	14.4 µM (≈ 8.01 µg/mL)	> 57.6 µM	Dose-dependent effect	>=2	18 mg/kg	Dose-dependent effect	inactive	Activity [12]: Active; Activity [13]: Active; Activity [15]: Active; Activity [16]: Active; Activity [17]: Active
C=C[C@]1(C)C[C@@H](OC(=O)CSCCN(CC)CC)[C@]2(C)[C@H](C)CC[C@]3(CCC(=O)[C@H]32)[C@@H](C)[C@@H]1O [TIAMULIN]	0.82 µM (≈ 0.405 µg/mL)	0.82 µM (≈ 0.405 µg/mL)	0.82 µM (≈ 0.405 µg/mL)	0.2 µM (≈ 0.0988 µg/mL)	0.2 µM (≈ 0.0988 µg/mL)	52.5 µM (≈ 25.9 µg/mL)	3.28 µM (≈ 1.62 µg/mL)	52.5 µM (≈ 25.9 µg/mL)	Dose-dependent effect	1	25.9 mg/kg	Dose-dependent effect	inactive	Activity [18]: 1.1 log10CFU/ml; Activity [19]: Active; Activity [20]: Active

Source: ChEMBL document CHEMBL4706538, “Novel pleuromutilin derivatives with substituted 6-methylpyrimidine: Design, synthesis and antibacterial evaluation” (2020)
